What was measured:
[1] = Inhibition of mouse RML prion protein infected in mouse ScN2a-cl3 cells after 5 days; assay type: cell-based; conditions: N2a-cl3, 120 h
Brain [2] = experiment: (§1) AUC in mouse brain at 10 mg/kg, po administered as single dose; assay type: ADME, organism-based; set-up: dose 10 mg/kg, route oral; conditions: in vivo
Mus musculus [3] = experiment: Antiprion activity against mouse Scrapie prion protein ME7 infected in mouse assessed as mouse survival at 210 mg/kg/day (reference value: 126 +/- 2 days); assay type: organism-based
[4] = AUC in FVB mouse brain at 10 mg/kg, po administered as single dose; assay type: ADME, organism-based; set-up: dose 10 mg/kg, route oral
[5] = Cmax in FVB mouse plasma at 10 mg/kg, po administered as single dose; assay type: ADME, organism-based; set-up: dose 10 mg/kg, route oral
Outline: (§2)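 Female FVB mice were given a single dose, 1 mg/kg iv or 10 mg/kg po, and plasma and brain were analysed separately. Brain samples were whole-brain homogenate. Parameters came from concentration–time curves: Vss, clearance, half-life, Cmax, AUC, brain/plasma AUC ratio and bioavailability.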

Cervus elaphus nelsoni = experiment: Antiprion activity against elk PrpC protein infected in mouse chronic wasting disease model assessed as increase in mouse survival (reference value: 108 +/- 3 days)
[6] = Drug concentration at steady state in mouse brain assessed as total compound level in brain homogenates at 80 mg/kg/day, po measured after 3 days; assay type: ADME, organism-based; set-up: route oral; conditions: brain homogenate, read-out: Css
Outline: (§3)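 Mice received compound mixed into a liquid rodent diet for 3 days at about 40, 80, 130 or 210 mg kg-1 day-1. Plasma and brain were collected at the end of the last dosing cycle, at a single time point, and analysed as in the single-dose PK studies. Values are total drug in brain homogenate and are treated as pseudo-steady-state concentrations.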

[7] = Oral bioavailability in FVB mouse […] at 10 mg/kg administered as single dose; assay type: ADME, organism-based; conditions: plasma; outline: as §2
[8] = Clearance in FVB mouse plasma at 1 mg/kg, iv administered as single dose; assay type: ADME, organism-based; set-up: dose 1 mg/kg, route intravenous; outline: as §2
[9] = AUC in FVB mouse plasma at 10 mg/kg, po administered as single dose; assay type: ADME, organism-based; set-up: dose 10 mg/kg, route oral
[10] = Cmax in FVB mouse brain at 10 mg/kg, po administered as single dose; assay type: ADME, organism-based; set-up: dose 10 mg/kg, route oral; outline: as §2
[11] = AUC in mouse brain at 40 mg/kg, po administered as single dose; assay type: ADME, organism-based; set-up: dose 40 mg/kg, route oral
[12] = Volume of distribution at steady state in FVB mouse plasma at 1 mg/kg, iv administered as single dose; assay type: ADME, organism-based; set-up: dose 1 mg/kg, route intravenous; conditions: read-out: Vdss; outline: as §2
Plasma = experiment: (§4) AUC in mouse plasma at 10 mg/kg, po administered as single dose; assay type: ADME, organism-based; set-up: dose 10 mg/kg, route oral; conditions: in vivo
[13] = Drug concentration at steady state in mouse brain assessed as total compound level in brain homogenates at 210 mg/kg/day, po measured after 3 days; assay type: ADME, organism-based; set-up: route oral; conditions: brain homogenate, read-out: Css; outline: as §3
[14] = AUC in FVB mouse plasma at 1 mg/kg, iv administered as single dose; assay type: ADME, organism-based; set-up: dose 1 mg/kg, route intravenous
[15] = Drug concentration at steady state in mouse brain assessed as total compound level in brain homogenates at 130 mg/kg/day, po measured after 3 days; assay type: ADME, organism-based; set-up: route oral; conditions: brain homogenate, read-out: Css; outline: as §3
[16] = Ratio of drug level in brain to plasma in FVB mouse brain at 10 mg/kg, po administered as single dose; assay type: ADME, organism-based; set-up: dose 10 mg/kg, route oral; conditions: brain and plasma, read-out: BPR; outline: as §2
[17] = Half life in FVB mouse plasma at 1 mg/kg, iv administered as single dose; assay type: ADME, organism-based; set-up: dose 1 mg/kg, route intravenous; outline: as §2
[18] = Cmax in FVB mouse plasma at 1 mg/kg, iv administered as single dose; assay type: ADME, organism-based; set-up: dose 1 mg/kg, route intravenous; outline: as §2
Mus musculus [19] = experiment: Antiprion activity against mouse RML prion protein infected in mouse assessed as mouse survival at 210 mg/kg/day (reference value: 118 +/- 1 days); assay type: organism-based
[20] = Unbound fraction in mouse brain; assay type: ADME, tissue-based
Outline: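 The fraction unbound in mouse brain tissue was estimated with an in vitro brain tissue binding assay.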

[21] = Drug concentration at steady state in mouse brain assessed as total compound level in brain homogenates at 40 mg/kg/day, po measured after 3 days; assay type: ADME, organism-based; set-up: route oral; conditions: brain homogenate, read-out: Css; outline: as §3
[22] = Half life in FVB mouse plasma at 10 mg/kg, po administered as single dose; assay type: ADME, organism-based; set-up: dose 10 mg/kg, route oral; outline: as §2
Brain [23] = experiment: (§5) Cmax in mouse brain at 10 mg/kg, po administered as single dose; assay type: ADME, organism-based; set-up: dose 10 mg/kg, route oral; conditions: in vivo
[24] = as §1; assay type: ADME, organism-based; set-up: dose 10 mg/kg, route oral; conditions: brain
[25] = as §4; assay type: ADME, organism-based; set-up: dose 10 mg/kg, route oral; conditions: plasma
[26] = as §5; assay type: ADME, organism-based; set-up: dose 10 mg/kg, route oral; conditions: brain
Mus musculus [27] = experiment: Increase in survival in sc dosed mouse prion disease model assessed as increase in survival; assay type: functional
Mus musculus [28] = experiment: Increase in survival in sc dosed mouse prion disease model assessed as extension of survival relative to untreated control; assay type: functional

Compound: Cc1cccc(Nc2nc(-c3ccc(-c4ccccc4)cc3)cs2)n1
- EC50 [1]: 1300 nM
- AUC (Brain [2]): 9.78 µM·h
- Survival (Mus musculus [3]): 214 days
- AUC [4]: 29.1 µM·h
- Cmax [5]: 1660 nM
- Survival (Cervus elaphus nelsoni): 237 days
- concentration at 72 h [6]: 19300 nM
- bioavailability [7]: 40.3%
- clearance [8]: 15.3 mL/min/kg
- AUC [9]: 11.2 µM·h
- Cmax [10]: 2450 nM
- AUC [11]: 303 µM·h
- Vd [12]: 2.46 L/kg
- AUC (Plasma): 6.99 µM·h
- concentration at 72 h [13]: 37400 nM
- AUC [14]: 2.78 µM·h
- concentration at 72 h [15]: 31800 nM
- Kp [16]: 2.6
- half-life [17]: 2.16 h
- Cmax [18]: 2490 nM
- Survival (Mus musculus [19]): 204 days
- fraction unbound [20]: 0.08
- concentration at 72 h [21]: 8700 nM
- half-life [22]: 4.65 h

Compound: Cc1ccc(Nc2nc(-c3ccc(-c4ccccn4)s3)cs2)nc1
- EC50 [1]: 1200 nM
- AUC [11]: 4.6 µM·h

Compound: Cc1cccc(Nc2nc(-c3cc4ccccc4o3)cs2)n1
- EC50 [1]: 1500 nM
- concentration at 72 h [6]: 2700 nM
- AUC [11]: 65.4 µM·h
- concentration at 72 h [13]: 3230 nM
- concentration at 72 h [15]: 3740 nM
- concentration at 72 h [21]: 1310 nM

Compound: Cc1ccnc(Nc2nc(-c3ccc(-c4ccccn4)s3)cs2)c1
- AUC [4]: 4.54 µM·h
- Cmax [5]: 430 nM
- bioavailability [7]: 27.3%
- clearance [8]: 151 mL/min/kg
- AUC [9]: 0.82 µM·h
- Cmax [10]: 1620 nM
- AUC [11]: 60.2 µM·h
- Vd [12]: 12.6 L/kg
- AUC [14]: 0.3 µM·h
- Kp [16]: 5.53
- half-life [17]: 1.18 h
- Cmax [18]: 520 nM
- fraction unbound [20]: 0.08
- half-life [22]: 0.98 h

Compound: Cc1cccc(Nc2nc(-c3ccc(-c4cccnc4)cc3)cs2)n1
- EC50 [1]: 68 nM
- AUC (Brain [2]): 10.9 µM·h
- AUC (Plasma): 15.6 µM·h
- Cmax (Brain [23]): 2460 nM

Compound: O=C(Nc1nc(-c2ccc(-c3ccccc3)cc2)cs1)C1CC1
- AUC [24]: 18.6 µM·h
- AUC [25]: 12.7 µM·h
- Cmax [26]: 4340 nM

Compound: C(=N/Nc1ccc(-c2cnco2)cc1)/c1ccncc1
- AUC [4]: 1.06 µM·h
- Cmax [5]: 830 nM
- bioavailability [7]: 24.8%
- clearance [8]: 76 mL/min/kg
- AUC [9]: 2.06 µM·h
- Cmax [10]: 460 nM
- Vd [12]: 1.53 L/kg
- AUC [14]: 0.83 µM·h
- Kp [16]: 0.51
- half-life [17]: 0.22 h
- Cmax [18]: 1760 nM
- half-life [22]: 1.01 h

Compound: Cc1cccc(Cn2cc(-c3ccc(-c4cccnc4)cc3)cn2)n1
- EC50 [1]: > 10000 nM

Compound: O=C(CN1CCCC1)Nc1ccc(Cc2ccc(NC(=O)CN3CCCC3)cc2)cc1
- Survival (Mus musculus [27]): 20%
- Activity (Mus musculus [28]): 12%

Compound: Cc1ccc(Nc2nc(-c3cc(-c4ccccc4)no3)cs2)nc1
- EC50 [1]: 950 nM
- concentration at 72 h [6]: 5390 nM
- AUC [11]: 23.2 µM·h
- concentration at 72 h [13]: 12600 nM
- concentration at 72 h [15]: 23300 nM
- concentration at 72 h [21]: 880 nM

Compound: Cc1ccnc(Nc2nc(-c3ccncc3)cs2)c1
- EC50 [1]: 5000 nM
- AUC [11]: 34.6 µM·h

Compound: Cc1cccc(Nc2nc(-c3ccc(-c4ccncc4)cc3)cs2)n1
- EC50 [1]: 87 nM
- AUC (Brain [2]): 1.68 µM·h
- Cmax (Brain [23]): 500 nM

Compound: Cc1cccc(Nc2nc(-c3ccc(N4CCOCC4)cc3)cs2)n1
- EC50 [1]: 51 nM

Compound: c1ccc2cc(Nc3nc(-c4ccncc4)cs3)ncc2c1
- concentration at 72 h [6]: 80 nM
- AUC [11]: 59.1 µM·h
- concentration at 72 h [13]: 100 nM
- concentration at 72 h [15]: 40 nM
- concentration at 72 h [21]: 20 nM

Compound: c1ccc2cc(Nc3nc(-c4cc5ccccc5o4)cs3)ncc2c1
- EC50 [1]: 920 nM
- AUC [11]: 10.9 µM·h

Compound: COc1ccc(-c2csc(Nc3cc4ccccc4cn3)n2)cc1OC
- concentration at 72 h [6]: 60 nM
- AUC [11]: 6.3 µM·h
- concentration at 72 h [13]: 320 nM
- concentration at 72 h [15]: 140 nM
- concentration at 72 h [21]: 30 nM

Compound: Cc1ccc(Nc2nc(-c3ccncc3)cs2)nc1
- EC50 [1]: 1600 nM
- AUC [11]: 9.7 µM·h

Compound: Cc1cccc(Nc2nc(-c3ccc(-c4ccnn4C)cc3)cs2)n1
- EC50 [1]: 89 nM

Reference: ChEMBL document CHEMBL3352428, “Successes and challenges in phenotype-based lead discovery for prion diseases” (J Med Chem, 2014)
